Calls of active or inactive are those of the source. The calls are words filed in the database; no cut-off is given here.
How the values were obtained:
Rattus norvegicus = species on record: Rattus norvegicus; assay: Neuroprotective activity against low serum/K+ deprivation-induced toxicity in rat CGN cells assessed as increase in cell viability at 5 to 25 uM pre-treated for 6 hrs followed by 24 hrs co-treatment with serum/K+ starvation and measured after 24 hrs by MTT assay; format: functional, cell-based
Outline: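 Primary rat cerebellar granule neurons were pretreated for 6 h, then cotreated for 24 h under low-serum and K+ deprivation to induce death. Viability was compared with control and deprivation-only conditions, with tacrine as reference compound.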

Histone deacetylase 1 [1] = target: T1, Histone deacetylase 1 (Homo sapiens, UniProt Q13547); assay: Inhibition of human recombinant HDAC1 using ZMAL (Z-(Ac)Lys-AMC fluorogenic substrate incubated for 90 mins by fluorescence method
T1 sequence (Q13547 whole entry): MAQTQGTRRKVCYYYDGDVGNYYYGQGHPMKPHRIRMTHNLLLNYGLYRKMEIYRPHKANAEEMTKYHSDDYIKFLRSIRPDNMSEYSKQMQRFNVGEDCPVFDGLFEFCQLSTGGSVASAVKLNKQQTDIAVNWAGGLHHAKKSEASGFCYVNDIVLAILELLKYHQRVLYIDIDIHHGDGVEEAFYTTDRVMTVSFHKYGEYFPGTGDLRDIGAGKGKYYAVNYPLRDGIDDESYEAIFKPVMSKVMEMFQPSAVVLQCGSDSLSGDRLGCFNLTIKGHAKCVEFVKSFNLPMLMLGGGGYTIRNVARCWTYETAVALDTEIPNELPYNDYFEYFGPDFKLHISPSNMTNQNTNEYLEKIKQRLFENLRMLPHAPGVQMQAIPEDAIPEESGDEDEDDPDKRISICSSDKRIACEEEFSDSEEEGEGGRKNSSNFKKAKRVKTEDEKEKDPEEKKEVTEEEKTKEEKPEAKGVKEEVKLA

[2] = target: T2, Histone deacetylase 7 (Homo sapiens) (UniProt Q8WUI4); assay: Inhibition of human recombinant HDAC7 using fluorogenic trifluoroacetyl lysine as substrate at 10 uM by fluorescence method
T2 sequence (whole entry): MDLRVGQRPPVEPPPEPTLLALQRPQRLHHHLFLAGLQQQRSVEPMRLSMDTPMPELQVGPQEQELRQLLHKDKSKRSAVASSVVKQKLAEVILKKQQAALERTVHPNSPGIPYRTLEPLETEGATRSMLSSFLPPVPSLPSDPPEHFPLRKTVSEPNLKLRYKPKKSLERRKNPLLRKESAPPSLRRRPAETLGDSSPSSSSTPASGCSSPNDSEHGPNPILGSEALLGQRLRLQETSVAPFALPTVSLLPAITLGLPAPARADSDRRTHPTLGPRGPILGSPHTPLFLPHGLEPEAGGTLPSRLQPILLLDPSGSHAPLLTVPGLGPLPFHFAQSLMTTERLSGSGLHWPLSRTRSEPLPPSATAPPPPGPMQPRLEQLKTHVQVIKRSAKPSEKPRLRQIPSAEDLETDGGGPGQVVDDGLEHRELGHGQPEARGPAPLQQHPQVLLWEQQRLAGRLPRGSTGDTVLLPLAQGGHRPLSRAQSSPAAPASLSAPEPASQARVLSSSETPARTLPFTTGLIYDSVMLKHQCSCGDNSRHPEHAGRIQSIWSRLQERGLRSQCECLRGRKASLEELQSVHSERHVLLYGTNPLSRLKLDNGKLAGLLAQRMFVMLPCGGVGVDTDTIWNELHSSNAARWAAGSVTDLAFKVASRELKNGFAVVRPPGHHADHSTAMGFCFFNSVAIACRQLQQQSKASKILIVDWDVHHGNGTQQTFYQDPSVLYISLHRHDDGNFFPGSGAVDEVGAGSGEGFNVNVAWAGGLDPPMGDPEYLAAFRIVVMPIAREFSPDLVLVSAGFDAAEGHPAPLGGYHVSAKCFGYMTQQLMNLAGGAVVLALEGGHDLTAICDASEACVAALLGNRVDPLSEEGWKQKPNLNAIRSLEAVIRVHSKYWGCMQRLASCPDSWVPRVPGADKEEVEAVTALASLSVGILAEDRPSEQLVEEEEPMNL
Outline: (§1)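 Selectivity profile across HDAC isoforms 1–11 at a single concentration of 10 μM, run in duplicate.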

[3] = target: Histone deacetylase (Mus musculus) (UniProt Q8VH37+Q9Z2V6+Q9Z2V5+O09106+Q8C2B3+P70288+O88895+Q91WA3+Q99N13+Q6NZM9+Q6P3E7); details: at 5 to 25 µM
N9 = assay: Immunomodulatory activity in mouse N9 cells assessed as reduction in LPS-induced iNOS expression at 5 to 25 uM incubated for 24 hrs by Western blot analysis; format: functional, cell-based
Outline: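 N9 mouse microglial cells stimulated with LPS (100 ng/mL) and treated at 5 and 25 μM. iNOS and MRC1 levels were read by Western blot with GAPDH as loading control. Densitometry is expressed as percentage of LPS-only cells, as mean ± SE of three independent experiments.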

[4] = target: T3, Polyamine deacetylase HDAC10 (Homo sapiens) (UniProt Q969S8); assay: Inhibition of human recombinant HDAC10 using fluorogenic peptide p53 residues 379-382 (RHKK(Ac)AMC) as residues at 10 uM by fluorescence method; outline: as §1
T3 sequence (whole entry): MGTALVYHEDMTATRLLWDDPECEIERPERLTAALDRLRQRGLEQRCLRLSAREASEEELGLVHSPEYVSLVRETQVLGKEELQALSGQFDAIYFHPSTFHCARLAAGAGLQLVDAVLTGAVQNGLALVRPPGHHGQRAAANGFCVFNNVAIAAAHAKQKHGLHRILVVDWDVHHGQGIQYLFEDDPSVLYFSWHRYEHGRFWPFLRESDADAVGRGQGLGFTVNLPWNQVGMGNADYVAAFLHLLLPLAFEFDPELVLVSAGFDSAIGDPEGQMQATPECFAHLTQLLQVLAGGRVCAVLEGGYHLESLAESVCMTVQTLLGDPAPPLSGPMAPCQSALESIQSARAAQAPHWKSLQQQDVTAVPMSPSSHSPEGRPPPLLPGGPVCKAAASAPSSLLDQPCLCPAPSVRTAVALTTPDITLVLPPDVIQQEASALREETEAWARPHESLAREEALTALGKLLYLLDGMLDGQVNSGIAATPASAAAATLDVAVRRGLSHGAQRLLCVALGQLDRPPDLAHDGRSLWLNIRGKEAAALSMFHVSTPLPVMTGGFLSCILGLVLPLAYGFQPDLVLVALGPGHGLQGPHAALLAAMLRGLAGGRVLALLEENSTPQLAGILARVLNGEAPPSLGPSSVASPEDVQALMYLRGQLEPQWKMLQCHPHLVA

[5] = target: Histone deacetylase 3 (Homo sapiens) (UniProt O15379); assay: Inhibition of human recombinant HDAC3 using fluorogenic peptide p53 residues 379-382 (RHKK(Ac)AMC) as residues at 10 uM by fluorescence method; outline: as §1
Histone deacetylase 3 (Homo sapiens), sequence (O15379 whole entry, the tested form may be a part): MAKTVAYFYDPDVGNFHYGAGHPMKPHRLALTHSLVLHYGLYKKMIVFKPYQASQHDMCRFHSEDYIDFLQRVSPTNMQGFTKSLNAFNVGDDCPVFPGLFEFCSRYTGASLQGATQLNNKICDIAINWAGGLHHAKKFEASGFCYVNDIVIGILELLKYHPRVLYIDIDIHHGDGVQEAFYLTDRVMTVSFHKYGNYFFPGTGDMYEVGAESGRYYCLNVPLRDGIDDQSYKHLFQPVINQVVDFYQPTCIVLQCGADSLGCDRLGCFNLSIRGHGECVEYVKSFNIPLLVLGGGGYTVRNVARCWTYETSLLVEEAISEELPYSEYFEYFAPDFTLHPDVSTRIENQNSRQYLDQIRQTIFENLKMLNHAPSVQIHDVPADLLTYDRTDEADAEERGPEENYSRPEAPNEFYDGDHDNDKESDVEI

Histone deacetylase 1 [6] = target: T1, Histone deacetylase 1; assay: Inhibition of human recombinant HDAC1 using fluorogenic peptide p53 residues 379-382 (RHKK(Ac)AMC) as residues at 10 uM by fluorescence method; outline: as §1
[7] = target: Histone deacetylase 9 (Homo sapiens) (UniProt Q9UKV0); assay: Inhibition of human recombinant HDAC9 using fluorogenic trifluoroacetyl lysine as substrate at 10 uM by fluorescence method; outline: as §1
Histone deacetylase 9 (Homo sapiens), sequence (Q9UKV0 whole entry): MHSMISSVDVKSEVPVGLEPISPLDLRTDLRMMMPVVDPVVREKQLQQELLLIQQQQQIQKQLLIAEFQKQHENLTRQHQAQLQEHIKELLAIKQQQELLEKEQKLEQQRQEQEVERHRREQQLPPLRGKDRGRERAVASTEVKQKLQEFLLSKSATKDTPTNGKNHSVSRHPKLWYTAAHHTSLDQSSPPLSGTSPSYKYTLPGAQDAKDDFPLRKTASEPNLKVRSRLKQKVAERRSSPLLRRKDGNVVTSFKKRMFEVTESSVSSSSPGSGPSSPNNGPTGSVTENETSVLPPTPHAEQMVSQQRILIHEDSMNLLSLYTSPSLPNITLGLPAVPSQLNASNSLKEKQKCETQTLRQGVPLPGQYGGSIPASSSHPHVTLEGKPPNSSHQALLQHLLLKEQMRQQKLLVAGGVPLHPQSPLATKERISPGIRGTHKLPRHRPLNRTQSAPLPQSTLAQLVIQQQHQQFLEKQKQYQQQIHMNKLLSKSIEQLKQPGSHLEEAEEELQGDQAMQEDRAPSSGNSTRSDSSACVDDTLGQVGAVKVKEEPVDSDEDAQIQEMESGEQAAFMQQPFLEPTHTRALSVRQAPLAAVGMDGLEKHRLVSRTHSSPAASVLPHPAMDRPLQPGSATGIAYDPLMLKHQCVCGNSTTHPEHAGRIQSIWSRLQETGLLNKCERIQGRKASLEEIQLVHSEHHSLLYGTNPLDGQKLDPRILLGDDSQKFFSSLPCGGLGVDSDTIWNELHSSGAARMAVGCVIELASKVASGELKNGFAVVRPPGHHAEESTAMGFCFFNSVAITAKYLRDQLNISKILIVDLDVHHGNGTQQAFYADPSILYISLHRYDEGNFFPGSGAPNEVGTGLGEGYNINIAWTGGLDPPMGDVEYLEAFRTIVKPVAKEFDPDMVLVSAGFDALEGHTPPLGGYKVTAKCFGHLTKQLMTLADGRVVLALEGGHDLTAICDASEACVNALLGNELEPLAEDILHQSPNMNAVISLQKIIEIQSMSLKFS

| SMILES | Activity (Rattus norvegicus) | IC50 (Histone deacetylase 1 [1]) | inhibition [2] | inhibition [3] | Activity (N9) | inhibition [4] | inhibition [5] | inhibition (Histone deacetylase 1 [6]) | inhibition [7] |
| --- | --- | --- | --- | --- | --- | --- | --- | --- | --- |
| COc1cccc(CCCCCCCC(=O)NO)c1 | inactive | 316 nM | inactive | Active | Active | inactive | inactive | Active | inactive |
| COC(=O)c1c(CCCCCCCC(=O)NO)cccc1OC | inactive | 775 nM | inactive | Active | Active | inactive | inactive | Active | inactive |

Reference: ChEMBL document CHEMBL4433221, “Novel Sustainable-by-Design HDAC Inhibitors for the Treatment of Alzheimer's Disease” (ACS Med Chem Lett, 2019)
